Test results from ChEMBL document CHEMBL4392846, “Identification and design of novel small molecule inhibitors against MERS-CoV papain-like protease via high-throughput screening and molecular modeling” (Bioorg Med Chem, 2019).
Calls of active or inactive are those of the source. No cut-off for these calls is given here.

What was measured:
[1] = molecular target: T1, Replicase polyprotein 1ab (Middle East respiratory syndrome-related coronavirus (isolate UnitedKingdom/H123990006/2012) (Betacoronavirus England 1) (Humancoronavirus EMC), UniProt K9N7C7); test: (§1) Inhibition of MERS-CoV papain-like protease using Z-Arg-Leu-Arg-Gly-Gly-AMC as substrate preincubated for 5 mins followed by substrate addition and measured for 10 mins by fluorescence assay
[2] = molecular target: Replicase polyprotein 1ab (Middle East respiratory syndrome-related coronavirus (isolate UnitedKingdom/H123990006/2012) (Betacoronavirus England 1) (Humancoronavirus EMC)) (UniProt K9N7C7); test: as §1; parameters: concentration or dose not given beside the values
Target sequence in this assay (K9N7C7 854-2740 limits assumed): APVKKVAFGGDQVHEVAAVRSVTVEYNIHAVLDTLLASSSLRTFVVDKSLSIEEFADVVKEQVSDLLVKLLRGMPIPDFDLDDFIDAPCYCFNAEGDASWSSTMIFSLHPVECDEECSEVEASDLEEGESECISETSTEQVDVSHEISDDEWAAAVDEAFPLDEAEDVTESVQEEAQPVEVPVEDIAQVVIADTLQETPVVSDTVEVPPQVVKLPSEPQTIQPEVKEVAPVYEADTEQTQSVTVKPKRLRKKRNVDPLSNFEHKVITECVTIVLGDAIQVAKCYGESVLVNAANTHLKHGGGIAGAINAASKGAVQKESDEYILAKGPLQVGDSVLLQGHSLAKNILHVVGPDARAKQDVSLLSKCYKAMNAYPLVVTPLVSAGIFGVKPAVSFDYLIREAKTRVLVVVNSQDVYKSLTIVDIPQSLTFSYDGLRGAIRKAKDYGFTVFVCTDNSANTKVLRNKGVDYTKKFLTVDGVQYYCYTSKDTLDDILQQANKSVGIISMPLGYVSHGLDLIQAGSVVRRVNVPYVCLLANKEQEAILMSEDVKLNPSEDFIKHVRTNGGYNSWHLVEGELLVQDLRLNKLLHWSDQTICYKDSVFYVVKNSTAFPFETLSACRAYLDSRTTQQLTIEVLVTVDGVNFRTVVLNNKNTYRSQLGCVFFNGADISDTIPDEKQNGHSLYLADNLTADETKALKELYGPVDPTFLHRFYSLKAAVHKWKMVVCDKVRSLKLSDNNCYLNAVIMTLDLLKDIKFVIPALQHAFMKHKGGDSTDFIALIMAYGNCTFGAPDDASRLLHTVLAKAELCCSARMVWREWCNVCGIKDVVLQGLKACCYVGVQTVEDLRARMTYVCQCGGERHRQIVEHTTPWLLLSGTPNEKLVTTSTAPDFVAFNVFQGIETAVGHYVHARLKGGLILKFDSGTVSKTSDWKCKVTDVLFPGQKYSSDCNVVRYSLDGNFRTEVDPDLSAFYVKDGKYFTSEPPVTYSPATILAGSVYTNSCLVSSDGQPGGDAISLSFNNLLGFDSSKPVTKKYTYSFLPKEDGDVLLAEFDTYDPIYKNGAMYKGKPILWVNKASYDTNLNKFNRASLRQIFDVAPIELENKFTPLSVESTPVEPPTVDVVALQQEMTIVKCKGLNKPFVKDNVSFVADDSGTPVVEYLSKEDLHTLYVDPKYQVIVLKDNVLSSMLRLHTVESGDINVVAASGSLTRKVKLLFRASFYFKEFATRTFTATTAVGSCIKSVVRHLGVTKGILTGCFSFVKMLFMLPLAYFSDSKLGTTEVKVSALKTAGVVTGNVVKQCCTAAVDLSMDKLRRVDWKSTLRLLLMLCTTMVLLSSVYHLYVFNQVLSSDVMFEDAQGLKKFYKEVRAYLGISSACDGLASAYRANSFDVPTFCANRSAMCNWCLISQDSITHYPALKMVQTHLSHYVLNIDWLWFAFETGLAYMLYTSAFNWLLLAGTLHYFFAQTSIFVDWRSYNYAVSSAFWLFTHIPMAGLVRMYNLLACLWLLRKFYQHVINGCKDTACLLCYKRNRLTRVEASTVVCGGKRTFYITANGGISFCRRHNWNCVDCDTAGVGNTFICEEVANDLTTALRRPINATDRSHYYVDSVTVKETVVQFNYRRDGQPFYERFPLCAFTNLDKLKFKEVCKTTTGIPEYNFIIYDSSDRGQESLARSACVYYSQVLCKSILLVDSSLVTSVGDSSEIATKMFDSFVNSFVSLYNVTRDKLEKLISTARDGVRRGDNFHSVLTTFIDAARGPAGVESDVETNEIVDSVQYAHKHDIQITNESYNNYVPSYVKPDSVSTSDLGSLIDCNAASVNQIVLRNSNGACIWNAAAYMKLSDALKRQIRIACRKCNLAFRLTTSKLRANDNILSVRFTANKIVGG

[3] = molecular target: Replicase polyprotein 1ab (Middle East respiratory syndrome-related coronavirus (isolate UnitedKingdom/H123990006/2012) (Betacoronavirus England 1) (Humancoronavirus EMC)) (UniProt K9N7C7); test: Inhibition of MERS-CoV papain-like protease at 50 uM using Z-Arg-Leu-Arg-Gly-Gly-AMC as substrate preincubated for 5 mins followed by substrate addition and measured for 10 mins by fluorescence assay relative to control
Outline: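 Confirmation retest run by hand in triplicate at room temperature. Buffer: 50 mM HEPES pH 7.5, 0.01% Triton X-100, 0.1 mg/mL BSA, 2 mM DTT. Enzyme and compound preincubated 5 min, then Z-RLRGG-AMC added to 50 µM final. AMC fluorescence (ex 360/em 450 nm) followed continuously; percent inhibition calculated against DMSO control.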

[4] = molecular target: Replicase polyprotein 1ab (Middle East respiratory syndrome-related coronavirus (isolate UnitedKingdom/H123990006/2012) (Betacoronavirus England 1) (Humancoronavirus EMC)) (UniProt K9N7C7); test: Binding affinity to MERS-CoV papain-like protease in presence of Z-Arg-Leu-Arg-Gly-Gly-AMC by SPR analysis
Outline: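 MERS-CoV PLpro was amine-coupled to a CM5 chip (~10,000 RU), with unmodified reference cells. Compounds (0-50 µM, 2-fold series) were injected with 500 µM Z-RLRGG-AMC substrate present, in PBSP + 0.5 mM TCEP + 2% DMSO at 30 µL/min and 25°C. Data were double-referenced, and KD came from a steady-state hyperbolic fit.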

[5] = molecular target: T1, Replicase polyprotein 1ab; test: Binding affinity to MERS-CoV papain-like protease by SPR analysis
Outline: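 SPR on Biacore T200. Enzyme at 50 µg/mL in 10 mM sodium acetate pH 5.5 amine-coupled to CM5 chip (~10,000 RU); blank flow cells as reference. Compounds 0-50 µM (2-fold series) in PBSP + 0.5 mM TCEP, 2% DMSO, 30 µL/min, 25°C; double-referenced. KD from steady-state responses fit to rectangular hyperbola; rate constants from global 1:1 Langmuir fit.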

[6] = molecular target: T1, Replicase polyprotein 1ab; test: Competitive-inhibition of MERS-CoV papain-like protease using varying levels of Z-Arg-Leu-Arg-Gly-Gly-AMC as substrate by Dixon-plot analysis
[7] = molecular target: Replicase polyprotein 1ab (Middle East respiratory syndrome-related coronavirus (isolate UnitedKingdom/H123990006/2012) (Betacoronavirus England 1) (Humancoronavirus EMC)) (UniProt K9N7C7); test: Reversible inhibition of MERS-CoV papain-like protease assessed as recovery of enzyme activity at 125 times IC50 using Z-Arg-Leu-Arg-Gly-Gly-AMC as substrate incubated for 1 hr followed by 2-fold dilution and measured by fluorescence assay
Outline: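 Dilution method: 4 µM enzyme incubated with compound for 1 h at room temperature in HEPES pH 7.5 assay buffer (2 mM DTT, 0.1 mg/ml BSA, 0.01% Triton X-100). DMSO-only enzyme served as control. Both samples diluted 2-fold, then seven further 2-fold dilutions. Activity read at each step with the continuous Z-RLRGG-AMC fluorescence assay.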

[8] = molecular target: Replicase polyprotein 1ab (Middle East respiratory syndrome-related coronavirus (isolate UnitedKingdom/H123990006/2012) (Betacoronavirus England 1) (Humancoronavirus EMC)) (UniProt K9N7C7); test: Binding affinity to 15N-labelled His-tagged Apo-MRES-CoV papain-like protease by TROSY [1H-15N] spectroscopy

T1 sequence (K9N7C7 854-2740 limits assumed): as above

Structure (SMILES) | IC50 [1] [µM] | inhibition [2] [%] | Kd [5] [µM] | other results
O=Cc1ccc(O)c(O)c1 [PROTOCATECHUALDEHYDE] | 239 |  |  | 
CC1CCCC(C)N1S(=O)(=O)c1ccc(N)cc1 (configuration not stated) |  | 7 |  | 
O=C(NC1=CC=CC2C(=O)C=C(c3nn[nH]n3)OC12)c1ccc(OCCCCc2ccccc2)cc1 (configuration not stated) |  |  |  | inhibition [3]: > 50%; Activity [4]: inactive
Nc1ccc([N+](=O)[O-])cn1 | 137 |  |  | 
O=C(O)c1cc(/C=C/c2ccc(N3CCOCC3)cc2)nc2ccccc12 |  |  | 7.6 to 112 | 
Cc1cc(C)n(S(=O)(=O)c2ccc(N)cc2)c(=O)n1 | 20 | 73 | 7.6 to 9.3 | inhibition [3]: > 50%; Ki [6]: 36.6 µM; inhibition [7]: Active; Activity [8]: Active
COCC(=O)/C=C1\Sc2ccccc2N1C |  |  | 7.6 to 112 | 
Cn1c(=O)c2c(nc(NN=C3C(=O)NC(=O)NC3=O)n2C)n(C)c1=O |  |  | 7.6 to 112 | 
O=[N+]([O-])c1ccc(O)c(O)c1 [4-Nitrocatechol] | 145 |  |  | 
O=[N+]([O-])c1ccc(Cl)c2nonc12 | 141 |  |  | 
CC(=O)Nc1ccc(S(=O)(=O)n2c(C)cc(C)nc2=O)cc1 |  | 2 |  | 
Cc1ccc(C)c(CSc2nc(C3CCCCC3)c(C#N)c(=O)[nH]2)c1 |  |  | 7.6 to 112 | 
Nc1ccc(S(=O)(=O)N2CC(=O)NC(=O)C2)cc1 |  | 16 |  | 
O=C(O)c1cc(/N=N/c2ccc(S(=O)(=O)Nc3ccccn3)cc2)ccc1O [SULFASALAZINE] |  |  | 7.6 to 112 | 
Cc1ccc(S(=O)(=O)n2c(C)cc(C)nc2=O)cc1 |  | 11 |  | 
